Key:
Type in all cases: functional
Rattus norvegicus [1] = test: Effect on 24-h cumulative iron excretion in the urine of non-iron-overloaded bileduct-cannulated rats at a concentration of 450 umol/kg after subcutaneous administration
Procedure, shortened: (§1)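 Drugs given subcutaneously in Cremophor RH-40/water (40:60) to non-iron-overloaded, bile duct-cannulated rats. Rats were fasted 24 h before dosing, and the fast continued through the experiment. Bile and urine iron were collected over 24 h and reported as induced iron (mg/kg rat) with fractions in bile and urine. Efficiency is the percentage of the theoretical total (8.37 mg/kg). n = 2–6 per group.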

Rattus norvegicus [2] = test: Effect on 24-hcumulative iron excretion in the urine of non-iron-overloaded bileduct-cannulated rats at a concentration of 450 umol/kg after subcutaneous administration; procedure, shortened: as §1
Rattus norvegicus [3] = test: Effect on 24-hcumulative iron excretion in the urine of non-iron-overloaded bileduct-cannulated rats at a concentration of 150 umol/kg after subcutaneous administration; procedure, shortened: as §1
Rattus norvegicus [4] = test: Effect on 24-h cumulative iron excretion in the urine of non-iron-overloaded bileduct-cannulated rats at a concentration of 150 umol/kg after subcutaneous administration; procedure, shortened: as §1
Rattus norvegicus [5] = test: Effect on 24-h cumulative iron excretion in the bile of non-iron-overloaded bileduct-cannulated rats at a concentration of 150 umol/kg after subcutaneous administration
Procedure, shortened: as §1, with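 “urine.” for “urine. Efficiency is the percentage of the theoretical total (8.37 mg/kg). n = 2–6 per group.”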

SMILES	Iron excretion (Rattus norvegicus [1])	Iron excretion (Rattus norvegicus [2])	Iron excretion (Rattus norvegicus [3])	Iron excretion (Rattus norvegicus [4])	Iron excretion (Rattus norvegicus [5])
CC(=O)N(O)CCCCCN	0%	-0.001 mg/kg	–	–	–
CC(=O)N(O)CCCCCCCC(=O)N(O)CCCCCCCC(=O)N(O)CCCCCN.Cl	–	–	0 mg/kg	0%	–
CC(=O)N(O)CCCCC(=O)N(O)CCCCC(=O)N(O)CCCCCN.Cl	–	–	0.021 mg/kg	9.4%	–
NCCCCCN(O)C(=O)CCC(=O)O	0%	-0.003 mg/kg	–	–	–
CCCCCCCCCC(=O)N(O)CCCCC(=O)N(O)CCCCC(=O)N(O)CCCCCN.Cl	–	–	0.017 mg/kg	9.2%	–
CC(=O)N(O)CCCCCNC(=O)CCC(=O)N(O)CCCCCNC(=O)CCC(=O)N(O)CCCCCN [DEFEROXAMINE]	–	–	0.059 mg/kg	25.4%	74.6%

— ChEMBL document CHEMBL1125555, “Structural alterations in desferrioxamine compatible with iron clearance in animals” (1992)
